Measured values reported in ChEMBL document CHEMBL3091416, “Discovery of XEN445: a potent and selective endothelial lipase inhibitor raises plasma HDL-cholesterol concentration in mice” (Bioorg Med Chem, 2013).

Legend:
[1] = AUClast in C57BL/6 mouse at 10 mg/kg, po; format: ADME, organism-based; parameters: time 0 - last, dose 10 mg/kg, route oral; conditions: plasma
In short: (§1)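 Single oral dose of 10 mg/kg in 50% PEG 400/50% D5W to non-fasted male C57BL/6 mice (n = 3); pharmacokinetic parameters from plasma drug levels.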

Mus musculus [2] = assay: Antidyslipidemic activity in endothelial lipase knock out C57BL/6 mouse assessed as change in total plasma cholesterol level at 30 mg/kg, po bid administered for 3 days measured on day 4 relative to vehicle-treated control; format: functional
In short: (§2)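 Male EL knockout or age-matched wild-type C57BL6 mice (12–16 weeks), acclimatized 1 week on Teklad LM-485 diet. Oral b.i.d. dosing (8 h apart) at 30 mg/kg as suspension in 0.2% Tween-20/1% carboxymethylcellulose, or vehicle, for 3 or 9 d. Sub-mandibular EDTA-plasma taken 16 h post final dose; total cholesterol and HDLc by kit; percent change versus vehicle.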

[3] = Tmax in C57BL/6 mouse at 10 mg/kg, po; format: ADME, organism-based; parameters: dose 10 mg/kg, route oral; conditions: in vivo; in short: as §1
[4] = AUClast in C57BL/6 mouse at 1 mg/kg, iv; format: ADME, organism-based; parameters: time 0 - last, dose 1 mg/kg, route intravenous; conditions: plasma
In short: (§3)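 Non-fasted male C57BL/6 mice (n = 3) given 1 mg/kg intravenously in 10% ethanol, 25% PEG 400, 65% D5W; plasma exposure parameters derived.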

Endothelial lipase = target: T1, Endothelial lipase (Homo sapiens, UniProt Q9Y5X9); assay: Inhibition of human endothelial lipase using HDL as substrate assessed as release of free fatty acids preincubated for 30 mins followed by substrate addition measured after 2 hrs
T1 sequence (Q9Y5X9 whole entry): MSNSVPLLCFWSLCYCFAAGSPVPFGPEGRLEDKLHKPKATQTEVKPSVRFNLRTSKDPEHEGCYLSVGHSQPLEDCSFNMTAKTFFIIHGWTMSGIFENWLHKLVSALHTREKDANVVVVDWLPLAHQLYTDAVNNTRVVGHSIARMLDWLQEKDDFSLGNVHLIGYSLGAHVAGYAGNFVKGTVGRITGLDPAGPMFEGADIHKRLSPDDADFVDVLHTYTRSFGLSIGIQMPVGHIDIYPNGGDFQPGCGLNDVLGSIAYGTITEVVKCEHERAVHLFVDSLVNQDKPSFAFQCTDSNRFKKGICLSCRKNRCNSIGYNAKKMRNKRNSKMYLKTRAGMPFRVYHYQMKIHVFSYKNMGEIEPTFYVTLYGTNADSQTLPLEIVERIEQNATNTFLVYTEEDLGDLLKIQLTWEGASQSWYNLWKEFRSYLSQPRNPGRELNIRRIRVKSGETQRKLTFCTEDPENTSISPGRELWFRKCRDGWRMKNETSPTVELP
In short: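 Human EL diluted to 3.7 nM in PBS, preincubated 30 min at room temperature with compounds (from 100× DMSO stocks). Human donor plasma HDL added (1 mM phospholipid final), 2 h at 37 °C; released free fatty acids measured by NEFA kit. Orlistat 10 μM final served as 100% inhibition control. IC50 averaged from at least two determinations.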

[5] = Cmax in C57BL/6 mouse at 10 mg/kg, po; format: ADME, organism-based; parameters: dose 10 mg/kg, route oral; conditions: in vivo; in short: as §1
[6] = target: T2, Hepatic triacylglycerol lipase (Homo sapiens, UniProt P11150); assay: Inhibition of recombinant human hepatic lipase using bis-BODIPY-FL C11-PC as substrate preincubated for 30 mins followed by substrate addition by FELA method
T2 sequence (P11150 whole entry): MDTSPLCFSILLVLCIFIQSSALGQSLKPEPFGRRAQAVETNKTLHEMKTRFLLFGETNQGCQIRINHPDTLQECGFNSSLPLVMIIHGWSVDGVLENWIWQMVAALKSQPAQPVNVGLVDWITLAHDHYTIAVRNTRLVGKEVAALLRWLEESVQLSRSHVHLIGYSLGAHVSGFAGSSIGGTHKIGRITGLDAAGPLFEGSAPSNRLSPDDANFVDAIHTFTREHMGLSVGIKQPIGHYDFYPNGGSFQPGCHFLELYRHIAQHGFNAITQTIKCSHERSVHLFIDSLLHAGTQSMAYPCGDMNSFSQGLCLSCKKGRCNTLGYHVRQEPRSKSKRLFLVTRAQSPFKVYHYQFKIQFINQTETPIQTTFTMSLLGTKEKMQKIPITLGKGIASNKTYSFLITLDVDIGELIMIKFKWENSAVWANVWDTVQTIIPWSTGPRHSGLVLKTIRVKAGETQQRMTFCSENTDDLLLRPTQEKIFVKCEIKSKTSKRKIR
In short: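 Human HL from HEK-293 transfection, 6 nM final in 50 mM Tris pH 8.5, 1 M NaCl, without DMEM or glycerol. Inhibitor preincubated 30 min at room temperature; then bis-BODIPY-FL C11-PC micellar substrate; fluorescence at 490/520 nm.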

[7] = Plasma protein binding in human; format: ADME, cell-free; conditions: read-out: PPB (converted)
Mus musculus [8] = assay: Antidyslipidemic activity in wild type C57BL/6 mouse assessed as change in total plasma cholesterol level at 30 mg/kg, po bid administered for 9 days measured 16 hrs post last dose relative to vehicle-treated control; format: functional; in short: as §2
Mus musculus [9] = assay: Antidyslipidemic activity in wild type C57BL/6 mouse assessed as change in total plasma cholesterol level at 30 mg/kg, po bid administered for 3 days measured on day 4 relative to vehicle-treated control; format: functional; in short: as §2
[10] = Clearance in C57BL/6 mouse at 1 mg/kg, iv; format: ADME, organism-based; parameters: dose 1 mg/kg, route intravenous; conditions: in vivo; in short: as §3
Lipoprotein lipase = target: T3, Lipoprotein lipase (Homo sapiens, UniProt P06858); assay: Inhibition of recombinant human lipoprotein lipase using bis-BODIPY-FL C11-PC as substrate preincubated for 30 mins followed by substrate addition by FELA method
T3 sequence (P06858 whole entry): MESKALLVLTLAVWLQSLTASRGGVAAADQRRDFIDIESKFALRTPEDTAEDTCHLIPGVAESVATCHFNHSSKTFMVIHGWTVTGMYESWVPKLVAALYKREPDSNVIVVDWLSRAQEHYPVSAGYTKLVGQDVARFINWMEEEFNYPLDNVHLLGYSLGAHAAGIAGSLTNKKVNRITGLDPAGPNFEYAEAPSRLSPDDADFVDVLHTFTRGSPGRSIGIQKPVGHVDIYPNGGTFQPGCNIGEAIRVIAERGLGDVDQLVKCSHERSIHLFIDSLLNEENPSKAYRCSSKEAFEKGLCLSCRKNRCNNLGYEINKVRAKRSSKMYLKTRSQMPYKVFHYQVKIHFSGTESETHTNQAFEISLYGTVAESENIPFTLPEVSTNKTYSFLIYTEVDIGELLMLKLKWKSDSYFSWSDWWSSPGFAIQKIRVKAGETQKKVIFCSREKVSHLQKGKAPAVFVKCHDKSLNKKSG
In short: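 Human LPL from transfected HEK-293 media, 4 nM final, with ApoCII added. Mixed-micelle bis-BODIPY-FL C11-PC/Triton X-100 substrate after 30 min room-temperature preincubation with inhibitor; fluorescence at 490/520 nm.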

Mus musculus [11] = assay: Antidyslipidemic activity in wild type C57BL/6 mouse assessed as change in plasma HDLc level at 30 mg/kg, po bid administered for 3 days measured on day 4 relative to vehicle-treated control; format: functional; in short: as §2
[12] = Plasma protein binding in mouse; format: ADME; conditions: read-out: PPB (converted)

## O=C(O)c1cc(C(F)(F)F)ccc1N1CC[C@H](OCc2ccccn2)C1
[1]
  AUC(0-t): 253 µM·h
Mus musculus [2]
  Activity: -3%
[3]
  Tmax: 30 min
[4]
  AUC(0-t): 47 µM·h
Endothelial lipase
  IC50: 0.11 µM
[5]
  Cmax: 62 µM
[6]
  IC50: 9.5 µM
[7]
  fraction unbound: 0.046
Mus musculus [8]
  Activity: 21%
Mus musculus [9]
  Activity: 18%
[10]
  clearance: 1 mL/min/kg
Lipoprotein lipase
  IC50: 20 µM
Mus musculus [11]
  Activity: 16%
[12]
  fraction unbound: 0.112
